Experimental data reported in ChEMBL document CHEMBL3393017, “Flavokawains B and C, melanogenesis inhibitors, isolated from the root of Piper methysticum and synthesis of analogs” (Bioorg Med Chem Lett, 2015).

Experiments:
Tyrosinase = target: T1, Tyrosinase (Agaricus bisporus, UniProt O42713); experiment: Inhibition of mushroom tyrosinase using L-tyrosine as substrate after 20 mins by microplate reader
T1 sequence (O42713 whole entry): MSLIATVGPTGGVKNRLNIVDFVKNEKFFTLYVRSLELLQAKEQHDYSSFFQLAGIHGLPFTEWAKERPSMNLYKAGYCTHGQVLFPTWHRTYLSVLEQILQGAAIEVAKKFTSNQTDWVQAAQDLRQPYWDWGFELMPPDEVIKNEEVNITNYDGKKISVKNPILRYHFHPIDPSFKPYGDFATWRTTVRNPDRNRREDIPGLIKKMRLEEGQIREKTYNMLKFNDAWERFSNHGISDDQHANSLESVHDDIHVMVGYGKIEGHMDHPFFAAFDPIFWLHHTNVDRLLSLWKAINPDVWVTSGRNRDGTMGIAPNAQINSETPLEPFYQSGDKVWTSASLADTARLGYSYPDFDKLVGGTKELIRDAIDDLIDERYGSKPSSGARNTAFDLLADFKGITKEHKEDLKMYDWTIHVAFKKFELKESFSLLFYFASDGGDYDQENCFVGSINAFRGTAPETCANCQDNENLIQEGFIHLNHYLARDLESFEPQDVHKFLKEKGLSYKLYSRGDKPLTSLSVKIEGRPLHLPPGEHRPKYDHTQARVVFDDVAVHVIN

[1] = (§1) Antimelanogenic activity in mouse B16F10 cells assessed as inhibition of melanin production after 4 days; type: functional, cell-based; conditions: B16-F10, 96 h
Procedure, shortened: (§2)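 MSH-activated B16 melanoma cells were treated in triplicate, with the medium changed daily. After 4 d the cells were lysed in 1 N NaOH, and relative melanin in the lysate was read at 400 nm. Compounds were screened at 10 ppm, and those giving >50% inhibition were retested at other concentrations to derive IC50. Viability was checked by crystal violet staining read at 590 nm.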

B16-F10 = experiment: as §1; type: functional, cell-based; procedure, shortened: as §2

IC50 (Tyrosinase) | IC50 [1] | Structure (SMILES) | inhibition (B16-F10)
Not Active |  | COc1ccc(/C=C/C(=O)c2c(O)cc(OC)cc2OC)cc1 [FLAVOKAWAIN A] | 
Not Active | 3.8 µM | COc1cc(O)c(C(=O)/C=C/c2ccccc2OC)c(OC)c1 | 
Not Active | 7.7 µM | COc1cc(O)c(C(=O)/C=C/c2ccccc2)c(OC)c1 [FLAVOKAWAIN B] | Dose-dependent effect
Not Active | 2.7 µM | COc1cc(O)c(C(=O)/C=C/c2ccccc2C(C)C)c(OC)c1 | 
Not Active | 9.9 µM | COc1cc(O)c(C(=O)/C=C/c2c(C)cccc2C)c(OC)c1 | 
Not Active | 31.6 µM | COc1cc(O)c(C(=O)/C=C/c2ccc(O)c(O)c2)c(OC)c1 | 
Not Active | 2.3 µM | COc1cc(O)c(C(=O)/C=C/c2ccccc2O)c(OC)c1 | 

The remaining lines, values behind:

Structure (SMILES) | IC50 (Tyrosinase) | IC50 [1] | inhibition (B16-F10)
CCc1ccccc1/C=C/C(=O)c1c(O)cc(OC)cc1OC | Not Active | 2.5 µM | 
COc1cc(O)c(C(=O)/C=C/c2ccc(O)cc2O)c(OC)c1 | Not Active | 3.4 µM | 
COc1cc(O)c(C(=O)/C=C/c2cccc(O)c2)c(OC)c1 | Not Active | 9.9 µM | 
COc1cccc(/C=C/C(=O)c2c(O)cc(OC)cc2OC)c1 | Not Active | 3.1 µM | 
COc1cc(O)c(C(=O)/C=C/c2ccc(O)cc2)c(OC)c1 [FLAVOKAWAIN C] | Not Active | 6.9 µM | Dose-dependent effect
COc1cc(O)c(C(=O)/C=C/c2ccccc2C)c(OC)c1 | Not Active | 3 µM | 
COc1ccc(/C=C/C(=O)c2c(O)cc(OC)cc2OC)c(OC)c1 | Not Active |  | 
O=c1cc(CO)occ1O [KOJIC ACID] |  | > 500 µM | 
